Measurements pooled from the literature.
Lines come from different studies, so protocols differ.
Target: Interferon-induced, double-stranded RNA-activated protein kinase (EIF2AK2, Homo sapiens, UniProt P19525)

CCS(=O)(=O)c1cc2cc(C[C@](O)(CC(C)(C)c3ccc(F)cc3C(N)=O)C(F)(F)F)[nH]c2cn1 — remaining binding (cell-free assay; competition with immobilised ligand; 1 µM): 52%
c1cncc(-c2cccc(Nc3nccc(NC4CCCCC4)n3)c2)c1 — remaining binding (binding; competition with immobilised ligand; 10 µM): 100%
c1cnn2ncc(-c3ccnc(N4CCC45COC5)n3)c2c1 — remaining binding (binding; 1 µM): 100%
CN1CCN(c2cnc3c(C4CCN(C(=O)c5ccc(OC(F)(F)F)cc5N)CC4)ncnc3c2)CC1 — remaining binding (cell-free assay; competition with immobilised ligand; 1 µM): 85%
CN(c1nccc(-c2cnn3ncccc23)n1)C1CC1 — remaining binding (binding; 1 µM): 100%
CC(=O)N1CCC(c2ccc(C(=O)NC(=N)N)cc2C(F)(F)F)CC1 — remaining binding (cell-free assay; competition with immobilised ligand; 1 µM): 100%
CN(C)c1nccc(-c2cnn3ncccc23)n1 — remaining binding (binding; 1 µM): 100%
Cc1cnc(Nc2ccc(C(=O)N3CCC(N4CCCC4)CC3)cc2)nc1-c1cc2ccccc2s1 — remaining binding (binding; competition with immobilised ligand; 1 µM): 7%
O=C(O)[C@H]1[C@H](Cn2nnc3ccccc3c2=O)CC[C@@H]1C(=O)c1ccc(OCCC2CCOCC2)cc1 — remaining binding (cell-free assay; competition with immobilised ligand; 1 µM): 91%
O=C(NCC1CCOCC1)c1n[nH]cc1NC(=O)c1c(F)cccc1F — remaining binding (binding; competition with immobilised ligand; 1 µM): 100%
COc1cnc(Nc2cccc(S(N)(=O)=O)c2)nc1N1CCN(c2ccccc2)C(=O)C1 — remaining binding (binding; competition with immobilised ligand; 1 µM): 99%
Cc1cnn2ncc(-c3ccnc(N(C)C)n3)c2c1 — remaining binding (binding; 1 µM): 100%
O=C(NCCCN1CCOCC1)c1ccc(Nc2ncc(Cl)c(-c3ccc(Cl)s3)n2)cc1 — remaining binding (binding; competition with immobilised ligand; 1 µM): 58%
CN(C)C(=O)Cn1cc(-c2nc(C3(c4ccc(-c5cnc(N)nc5)cc4)CC3)no2)cn1 — remaining binding (cell-free assay; competition with immobilised ligand; 1 µM): 100%
N[C@H]1CCN(c2nccc(-c3cnn4ncccc34)n2)C1 — remaining binding (binding; 1 µM): 100%
O=C(NCCCN1CCOCC1)c1ccc(Nc2nccc(-c3cc4ccccc4s3)n2)cc1 — remaining binding (binding; competition with immobilised ligand; 1 µM): 64%
FC(F)(F)Oc1cccc(-c2cnc3ccc(-c4ccncc4)nn23)c1 — remaining binding (cell-free assay; competition with immobilised ligand; 5 µM): 65%
CC(=O)C1=C(C)N(c2cccc(C(F)(F)F)c2)C(=O)N[C@@H]1c1ccc(C#N)nc1 — remaining binding (cell-free assay; competition with immobilised ligand; 1 µM): 83.4%
CNC(=O)[C@@H]1CC[C@@H](n2c(-c3ccc4cnccc4c3)nc3ccc(C(=O)NCc4cccc(C(N)=O)c4)cc32)C1 — remaining binding (binding; competition with immobilised ligand; 1 µM): 94%
CC1CCCN1c1nccc(-c2cnn3ncccc23)n1 (centres unmarked) — remaining binding (binding; 1 µM): 100%
